ChEMBL document CHEMBL4715918, “Syntheses and evaluation of acridone-naphthalimide derivatives for regulating oncogene PDGFR-β expression” (Bioorg Med Chem, 2021)

How the values were obtained:
[1] = Binding affinity to 5'-biotin-d [GCGTCCACCCTCCCTGCCCCGCCGCCCCCCCITCTCCCAGC]-3' i-motif DNA (unknown origin) assessed as change in melting temperature at 10 uM by CD spectroscopy
Summary of the method: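 Oligomer 2 µM in BPES buffer pH 5.5, heated to 95 °C for 5 min, cooled slowly and held at 4 °C overnight. Ligand 10 µM. CD ellipticity followed at 288 nm from 25–95 °C (1 mm cuvette); Tm derived, ΔTm against DNA alone.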

HEK293 = assay: Cytotoxicity against HEK293 cells assessed as reduction in cell viability after 48 hrs by MTT assay; format: cell-based; settings: Homo sapiens, HEK293, 48 h
Summary of the method: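 MTT assay: cells seeded at 5.0 × 10³/well, grown 12 h, then exposed to graded compound concentrations for 48 h at 37 °C/5% CO2. 2.5 mg/mL MTT was added for 4 h, formazan dissolved in DMSO, and absorbance read at 570 nm. Each dose in triplicate; IC50 from percent survival versus negative control.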

MCF7 [2] = assay: Induction of cell cycle arrest in human MCF7 cells assessed as accumulation at G0/G1 phase at 0.625 to 10 uM after 48 hrs by propidium iodide staining based flow cytometric analysis (reference value: 75.7%); format: functional; settings: dose 0.625-10 µM
Summary of the method: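 MCF-7 cells, 2 × 10^5/well, were pre-grown 12 h, then treated with 10, 5, 2.5, 1.25, 0.625 μM compound or DMSO. Cells were fixed in 75% ethanol at −20 °C overnight. Staining was 50 μg/mL PI with RNase A, 30 min at room temperature in the dark. Flow cytometry collected 10,000 events; phase distribution was determined.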

MCF7 [3] = assay: Antitumour activity against human MCF7 cells xenografted in nude BALB/c mouse assessed as tumour volume at 2.5 mg/kg, ip administered for 34 days (reference value: 1530 mm3); format: functional; settings: time 34 day
[4] = Toxicity in nude BALB/c mouse xenografted with human MCF7 cells assessed as kidney weight at 2.5 to 10 mg/kg, ip administered for 34 days; format: organism-based; settings: in vivo, 816 h, dose 2.5-10 mg/kg, time 34 day
Summary of the method: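 Nude BALB/c females bearing subcutaneous MCF-7 xenografts were dosed ip once daily for 34 days at 2.5, 5.0 or 10 mg/kg, with saline vehicle (100 µL) as control. Body weight was recorded every 2 days. After euthanasia by cervical dislocation, heart, liver, spleen and kidney were removed and weighed.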

MCF7 [5] = assay: Induction apoptosis in human MCF7 cells assessed as early apoptotic cells at 5 uM incubated for 24 hrs by Annexin-FTTC/PI staining based flow cytometric analysis (reference value: 0.28%); format: functional

ΔTm [1]: -16.7 °C
Structure (SMILES): Cc1ccc2c(c1)c(=O)c1cc(C(=O)NCCCN(C)CCCN3C(=O)c4cccc5c(N6CCN(C)CC6)ccc(c45)C3=O)ccc1n2-c1ccc(C(=O)NCCCN(C)CCCN2C(=O)c3cccc4c(N5CCN(C)CC5)ccc(c34)C2=O)cc1
IC50 (HEK293): > 50 µM | Activity (MCF7 [2]): 48.1% | Activity (MCF7 [3]): 985.1 mm3 | Activity [4]: Non-Toxic | Activity (MCF7 [5]): 33.5%
